In ChEMBL document CHEMBL1275350, “First in class, potent, and orally bioavailable NADPH oxidase isoform 4 (Nox4) inhibitors for the treatment of idiopathic pulmonary fibrosis” (J Med Chem, 2010):
pKi: −log10 of the molar value.

Columns and labels:
NADPH oxidase 4 = target: T1, NADPH oxidase 4 (Homo sapiens, UniProt Q9NPH5); test: Inhibition of human NOX4 overexpressed in T-REx-293 cell membrane assessed as ROS production by cell free assay in presence of NADPH; settings: in the assay text read “T-REx-293 cell membrane” for “human PMN cell membrane”
T1 sequence (Q9NPH5 whole entry): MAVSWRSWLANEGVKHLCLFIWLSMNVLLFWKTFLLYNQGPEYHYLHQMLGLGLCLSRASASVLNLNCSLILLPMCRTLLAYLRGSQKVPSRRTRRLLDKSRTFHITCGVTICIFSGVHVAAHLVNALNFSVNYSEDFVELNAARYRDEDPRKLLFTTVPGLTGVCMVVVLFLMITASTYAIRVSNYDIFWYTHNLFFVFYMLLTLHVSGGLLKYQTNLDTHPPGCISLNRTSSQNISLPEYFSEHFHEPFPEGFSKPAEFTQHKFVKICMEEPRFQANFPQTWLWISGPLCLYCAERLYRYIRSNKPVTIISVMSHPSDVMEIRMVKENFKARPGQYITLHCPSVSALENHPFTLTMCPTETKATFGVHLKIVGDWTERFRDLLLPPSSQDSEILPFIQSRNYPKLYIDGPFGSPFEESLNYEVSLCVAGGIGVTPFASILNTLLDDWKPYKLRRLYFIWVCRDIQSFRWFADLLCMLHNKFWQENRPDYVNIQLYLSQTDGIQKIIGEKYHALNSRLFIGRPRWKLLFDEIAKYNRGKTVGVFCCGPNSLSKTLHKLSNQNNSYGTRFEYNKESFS
How it was run: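 hNOX4 T-REx-293 cells induced with tetracycline (1 μg/mL, 24 h), sonicated in sucrose/NaCl/EGTA PBS buffer pH 7.4, membranes taken from a sucrose gradient. NADPH-triggered ROS measured by Amplex Red/HRP in PBS, with compound at 1 nM–100 μM, 20 min at 37 °C. Ki by Cheng-Prusoff from ≥3 triplicate experiments.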

[1] = Intrinsic clearance in Sprague-Dawley rat liver microsomes assessed per mg of protein at 0.5 uM; type: ADME, Microsome
How it was run: (§1)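 Phase I stability assay in pooled liver microsomes (human: male and female; rat: male Sprague-Dawley). Microsomes at 0.5 mg/mL final in 0.1 M phosphate pH 7.4. Compound 0.5 μM final, 0.25% DMSO. Preincubated at 37 °C, reaction started with 1 mM NADPH. Sampled at 0, 5, 15, 30 and 45 min, with a 45 min minus-NADPH control. Methanol quench with internal standard, LC/MS-MS, intrinsic clearance calculated.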

[2] = Permeability across human Caco-2 cell membrane at 10 uM after 2 hrs; type: ADME, cell-based
How it was run: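 Caco-2 monolayers grown 20 days in DMEM, used when TEER >800 Ω·cm2. Dosed at 10 μM final in HBSS pH 6.5 with 1% DMSO, apical-to-basolateral and basolateral-to-apical. Incubated 2 h at 37 °C, both compartments sampled, LC-MS/MS with five-point calibration. Papp = (dQ/dt)/(C0A).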

[3] = Intrinsic clearance in human liver microsomes assessed as per mg of protein at 0.5 uM; type: ADME, Microsome; how it was run: as §1
[4] = AUC (infinity) in Sprague-Dawley rat at 10 mg/kg, po; type: ADME, organism-based; parameters: time infinity, dose 10 mg/kg, route oral; settings: plasma
How it was run: (§2)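 Parallel design with six male rats: three given 5 mg/kg iv in EDPW (10% EtOH, 10% DMA, 30% PG, 50% water), three given 10 mg/kg orally in aqueous 0.5% CMC with 0.25% Tween 20. Carotid cannula blood sampled up to 24 h. Plasma levels by LC/MS/MS (LLOQ 1.00 ng/mL). Noncompartmental analysis.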

[5] = Oral bioavailability in Sprague-Dawley rat at 10 mg/kg; type: ADME, organism-based; settings: in vivo
How it was run: (§3)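 Parallel design in male rats, three per group. Group 1: 5 mg/kg iv in EDPW (10% EtOH, 10% DMA, 30% PG, 50% water). Group 2: 10 mg/kg oral in aqueous 0.5% CMC with 0.25% Tween 20. Carotid cannula blood drawn up to 24 h. Plasma measured by LC/MS/MS (LLOQ 1.00 ng/mL), noncompartmental analysis.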

[6] = Cmax in Sprague-Dawley rat at 10 mg/kg, po; type: ADME, organism-based; parameters: dose 10 mg/kg, route oral; settings: in vivo; how it was run: as §2
[7] = Tmax in Sprague-Dawley rat at 10 mg/kg, po; type: ADME, organism-based; parameters: dose 10 mg/kg, route oral; settings: in vivo; how it was run: as §3
[8] = Half life in Sprague-Dawley rat at 10 mg/kg, po; type: ADME, organism-based; parameters: dose 10 mg/kg, route oral; settings: in vivo; how it was run: as §2
[9] = AUC (infinity) in Sprague-Dawley rat at 5 mg/kg, iv; type: ADME, organism-based; parameters: time infinity, dose 5 mg/kg, route intravenous; settings: plasma; how it was run: as §2
[10] = Cmax in Sprague-Dawley rat at 5 mg/kg, iv; type: ADME, organism-based; parameters: dose 5 mg/kg, route intravenous; settings: in vivo; how it was run: as §2
[11] = Clearance in Sprague-Dawley rat at 10 mg/kg, po; type: ADME, organism-based; parameters: dose 10 mg/kg, route oral; settings: in vivo; how it was run: as §2
[12] = Clearance in Sprague-Dawley rat at 5 mg/kg, iv; type: ADME, organism-based; parameters: dose 5 mg/kg, route intravenous; settings: in vivo; how it was run: as §2
[13] = Volume of distribution at steady state in Sprague-Dawley rat at 5 mg/kg, iv; type: ADME, organism-based; parameters: dose 5 mg/kg, route intravenous; settings: in vivo, read-out: Vdss; how it was run: as §3

pKi (NADPH oxidase 4) | SMILES | also measured
6.34 | Cc1c2c(=O)n(-c3ccnc4cc(Cl)ccc34)[nH]c2cc(=O)n1Cc1ccccn1 | 
6.50 | COCCn1[nH]c2cc(=O)n(Cc3ccccn3)c(C)c2c1=O | 
6.67 | Cc1c2c(=O)n(-c3ccccc3Cl)[nH]c2cc(=O)n1C | microsomal CLint at 0.5 µM [1]: 49.3 µL/min/mg
5.37 | Cc1c2c(=O)n(-c3nc4ccccc4s3)[nH]c2cc(=O)n1Cc1ccc(C(=O)O)cc1 | 
6.63 | Cc1c2c(=O)n(-c3ccc(F)cc3Cl)[nH]c2cc(=O)n1Cc1ccccn1 | microsomal CLint at 0.5 µM [1]: 84.2 µL/min/mg; Papp at 2 h, 10 µM [2]: 13.4 ×10⁻⁶ cm/s; microsomal CLint at 0.5 µM [3]: 37.6 µL/min/mg
5.73 | Cc1c2c(=O)n(-c3nc4ccccc4s3)[nH]c2cc(=O)n1CCc1c[nH]c2ccccc12 | 
< 4.52 | Cc1c2c(=O)n(-c3nc4ccccc4s3)n(Cc3ccccn3)c2cc(=O)n1CC1CCOC1 (stereo unspecified) | 
6.41 | Cc1c2c(=O)n(C)[nH]c2cc(=O)n1Cc1ccccn1 | 
6.48 | Cc1c2c(=O)n(CCc3ccccc3)[nH]c2cc(=O)n1Cc1ccccn1 | 
6.89 | Cn1c(-c2ccccc2F)c2c(=O)n(-c3ccccc3Cl)[nH]c2cc1=O | 
6.47 | Cc1c2c(=O)n(Cc3ccc(F)cc3Cl)[nH]c2cc(=O)n1Cc1ccccn1 | 
6.59 | Cc1c2c(=O)n(Cc3ccc(Cl)cc3)[nH]c2cc(=O)n1Cc1ccccn1 | 
7.09 | Cn1c(COCc2ccccc2Cl)c2c(=O)n(-c3ccccc3Cl)[nH]c2cc1=O | microsomal CLint at 0.5 µM [1]: 210 µL/min/mg; Papp at 2 h, 10 µM [2]: 62.6 ×10⁻⁶ cm/s; microsomal CLint at 0.5 µM [3]: 212 µL/min/mg
6.49 | Cc1c2c(=O)n(CCOc3ccc(Cl)cc3)[nH]c2cc(=O)n1Cc1ccccn1 | 
5.51 | Cc1c2c(=O)n(-c3ccc(OCc4ccccc4)cc3)[nH]c2cc(=O)n1C | 
6.66 | Cc1c2c(=O)n(Cc3cc(Cl)ccc3Cl)[nH]c2cc(=O)n1Cc1ccccn1 | 
6.29 | Cc1c2c(=O)n(-c3ccccc3Cl)[nH]c2cc(=O)n1Cc1ccc(CN2CCN(C)CC2)cc1 | 

Further lines, the compound ahead of its results:

SMILES | pKi (NADPH oxidase 4) | also measured
Cc1c2c(=O)n(-c3ccc(S(=O)(=O)N4CCN(C)CC4)cn3)[nH]c2cc(=O)n1C | 5.85 | 
Cc1c2c(=O)n(-c3ccccc3Cl)[nH]c2cc(=O)n1CC1CCCCC1 | 6.28 | 
Cc1c2c(=O)n(-c3ccccc3F)[nH]c2cc(=O)n1C | 6.51 | 
Cc1c2c(=O)n(-c3cccc(C#N)c3)[nH]c2cc(=O)n1C | 6.53 | 
COc1cccc(N2CCN(Cc3c4c(=O)n(-c5ccccc5Cl)[nH]c4cc(=O)n3C)CC2)c1 | 7.19 | microsomal CLint at 0.5 µM [1]: 121 µL/min/mg; microsomal CLint at 0.5 µM [3]: 57.9 µL/min/mg
CC(=O)n1c2cc(=O)n(Cc3cccnc3)c(C)c2c(=O)n1-c1ccccc1 | 6.39 | 
COCCn1c(COc2ccc(F)cc2)c2c(=O)n(CCN3CCOCC3)[nH]c2cc1=O | 6.82 | microsomal CLint at 0.5 µM [1]: 45.3 µL/min/mg; Papp at 2 h, 10 µM [2]: 1.4 ×10⁻⁶ cm/s; microsomal CLint at 0.5 µM [3]: 45.1 µL/min/mg; AUC(0-inf) [4]: 109 ng·h/mL; bioavailability [5]: 6%; Cmax [6]: 132 ng/mL; Tmax [7]: 0.25 h; half-life [8]: 2.35 h; AUC(0-inf) [9]: 822 ng·h/mL; Cmax [10]: 4640 ng/mL; CL/F [11]: 1610 mL/min/kg; clearance [12]: 109 mL/min/kg; Vd [13]: 2.95 L/kg
Cc1c2c(=O)n(-c3ccc(F)cc3Cl)[nH]c2cc(=O)n1C | 6.67 | 
Cc1c2c(=O)n(-c3ccccc3)n(Cc3ccc(F)cc3)c2cc(=O)n1CCc1c[nH]c2ccccc12 | < 4.52 | 
Cc1c2c(=O)n(-c3ccccc3)n(Cc3ccccc3Cl)c2cc(=O)n1CCCN1CCCC1=O | < 4.52 | 
Cc1c2c(=O)n(C)[nH]c2cc(=O)n1C | 5.66 | 
Cc1c2c(=O)n(-c3ccccc3Cl)[nH]c2cc(=O)n1CCCC(=O)N1CCN(C)CC1 | 6.37 | 
